Source: PubChem BioAssay (several laboratories)
CYP2C19 inhib: human CYP2C19 inhibition | inhibition, % at 5 µM | CYP2C19 Supersomes, luciferin-H EGE luminescence, 30 min | 21% of 96,000 active | P33261;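 active = CYP2C19 inhibition above a set limit at 5 µM in the primary screen, cut at about 50% in these data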
CYP2C9 inhib: inhibitors of human CYP2C9; P11712; CYP2C9 Supersomes, luciferin-H conversion, luminescence; inhibition, % at 5 µM; 20% of 96,000 active; AID 777;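 active = blocking of liver enzyme CYP2C9 beyond about 50% at 5 µM, limit read from the data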
Target sequence (P11712 whole entry, looked up): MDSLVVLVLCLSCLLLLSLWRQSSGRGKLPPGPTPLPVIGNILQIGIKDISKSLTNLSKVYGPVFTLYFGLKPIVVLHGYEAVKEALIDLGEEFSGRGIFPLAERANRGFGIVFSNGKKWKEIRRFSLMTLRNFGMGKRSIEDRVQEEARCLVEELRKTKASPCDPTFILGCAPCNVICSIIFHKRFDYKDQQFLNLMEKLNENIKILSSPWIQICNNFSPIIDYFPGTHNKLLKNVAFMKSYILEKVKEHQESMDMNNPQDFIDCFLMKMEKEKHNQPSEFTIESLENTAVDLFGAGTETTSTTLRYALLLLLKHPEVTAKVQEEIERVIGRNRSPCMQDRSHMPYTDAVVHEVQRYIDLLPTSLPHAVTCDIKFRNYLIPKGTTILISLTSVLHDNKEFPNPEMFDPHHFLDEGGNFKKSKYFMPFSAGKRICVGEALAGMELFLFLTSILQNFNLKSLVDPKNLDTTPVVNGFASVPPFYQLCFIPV
CYP2C19 activ: activators of human cytochrome P450 2C19 | 96,000 tested, under 10 active | activation factor at 5 µM | recombinant CYP2C19, luciferin-H EGE luminescence; active compounds read high; 0 = fully inhibited enzyme, 1 = untreated enzyme | AID 1025;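 active = activation factor of at least 2 at 5 µM in the primary screen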
tolC growth inh: growth inhibitors of E. coli BW25113 tolC mutant; OD615; growth inhibition, % at 10 µM (by protocol); 2.2% of 65,000 active; AID 573;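 active = growth inhibition at or above a cutoff equal to the mean over every tested compound plus 3 SD, cut at about 60% in these data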;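 note: growth measured after 20 h incubation at 37 °C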
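Test system: E. coli BW25113 ΔtolC::kan bacteria; incubation: 37 °C, 20 h exposure; medium: LB broth supplemented with 50 µg/mL kanamycin; read-out basis: percent growth inhibition; signal: A615 absorbance measurement; compound: 10 µM final, single dose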
Ecoli WT expand: blocks growth of wild type E. coli BW25113; OD600 absorbance; growth inhibition, % at 100 µM; 0.15% of 98,000 active;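 active = growth inhibition above about 50% at one test dose, limit read from the data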;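 note: growth measured after 20 h incubation at 37 °C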
CYP2C9 activ: increases human cytochrome P450 2C9 activity; AID 1024; 1.4% of 96,000 active; P11712; recombinant CYP2C9, luciferin-H conversion, luminescence; active compounds read high; factor 1 = untreated enzyme, 0 = blocked; activation factor at 5 µM;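 active = activation factor of 2 or more for CYP2C9 at a 5 µM dose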
Of the large screens only hits and unclear results are named; the others gave an inactive call. An excerpt weighted towards active compounds, which were near 29% of everything screened.

CCOc1ccc(OCC)c(C2C(C#N)=C(N)N(c3cccnc3)C3=C2C(=O)CC(C)(C)C3)c1 (stereo unspecified)	none
COC(=O)CN(c1cc(C(F)(F)F)ccc1Cl)S(C)(=O)=O	CYP2C19 inhib 56
CCC(=O)c1ccc(OCC(=O)N2CCc3cc(OC)c(OC)cc3C2)cc1	none
O=C(NCCc1ccccc1)NC1CCCCC1	CYP2C19 inhib 59
COc1cc(C=O)ccc1OCCOCCOc1c(C)cc(Cl)cc1Cl	none (no result: CYP2C19 inhib, CYP2C9 inhib, CYP2C19 activ, tolC growth inh, CYP2C9 activ)
COc1ccc2c(c1)c(C(=O)N1CCN(C)CC1)c(C)n2-c1ccccc1	none
Cc1cccc(Cn2c(=O)n(-c3ccc(CC(=O)NCc4ccco4)cc3)c(=O)c3sccc32)c1	none (no result: tolC growth inh)
CC(=O)N1CCN(c2nc(CC(C)C)c3c(c2C#N)CCC3)CC1	CYP2C19 inhib 73.1, CYP2C9 inhib 73.4
O=C(N/N=C\c1ccc(COc2ccc([N+](=O)[O-])cc2)o1)c1cccc(Cl)c1	CYP2C9 inhib 60.2 (no result: tolC growth inh)
CCn1c2ccccc2c2cc(NC(=O)C3CCN(S(=O)(=O)c4cccs4)CC3)ccc21	none (no result: Ecoli WT expand)
O=C(CCc1ccc(S(=O)(=O)N2CCOCC2)cc1)N1CCN(Cc2ccc3c(c2)OCO3)CC1	CYP2C9 inhib 77.4 (no result: tolC growth inh)
CCCCC(C(=O)NCCC(C)C)N(CCCN1CCOCC1)C(=O)c1snc(C(N)=O)c1N (stereo unspecified)	none
CCn1c(=O)c2cc(S(=O)(=O)NC3CCCCC3)ccc2n(CC)c1=O	CYP2C9 inhib 53.0
O=S(=O)(c1ccccc1Cl)N1CCCC1c1nc(-c2ccccc2Cl)no1 (stereo unspecified)	CYP2C19 inhib 58 (no result: tolC growth inh)
Cc1c(Cl)cccc1-n1c(SCC(=O)NCc2ccccc2Cl)nnc1-c1ccncc1	CYP2C19 inhib 94, CYP2C9 inhib 81 (no result: tolC growth inh)
O=C(CSc1nnc(-c2ccccc2)c(-c2ccccc2)n1)N1CCc2ccccc21	none (no result: tolC growth inh)
Cc1ccccc1N/C(=C(/C(Cl)=C(Cl)Cl)[N+](=O)[O-])n1nnc2ccccc21	none (no result: tolC growth inh)
O=C(CC(NS(=O)(=O)c1ccc(Cl)cc1)c1ccco1)N1CCc2ccccc21 (stereo unspecified)	none (no result: tolC growth inh)
Cc1nc([N+](=O)[O-])c(Br)n1CC(=O)c1ccc(Cl)cc1	CYP2C9 inhib 66 (no result: tolC growth inh)
Cc1cc(C)nc(Nc2ccc(C(=O)O)cc2)n1	none (no result: tolC growth inh)
CCOC(=O)C1=C(c2ccccc2)NC(SCC(=O)Nc2ccccc2C)=C(C#N)C1c1ccco1 (stereo unspecified)	CYP2C19 inhib 57, CYP2C9 inhib 75
C/C(=C\C(=O)c1ccncc1)Nc1ccccc1O	CYP2C19 inhib 97
Cc1ccc(C)c(C(=O)Nc2c(C(N)=O)oc3ccccc23)c1	none
CC1Cc2ccccc2N1C(=O)CN1CCc2ccccc2C1 (stereo unspecified)	CYP2C19 inhib 92
COC(=O)CSc1nc(N2CCCCC2)c2c(c1C#N)CCCC2	CYP2C19 inhib 68, CYP2C9 inhib 90, tolC growth inh 64
O=C(Cc1cccs1)Nc1cccc(-c2nc3ccccc3o2)c1	CYP2C9 inhib 67 (no result: tolC growth inh)
O=C(CCn1c(=O)oc2ccccc21)Nc1nccs1	none
COc1ccc(CCNc2oc(Cc3ccccc3)nc2C#N)cc1OC	CYP2C19 inhib 75, CYP2C9 inhib 50
COc1ccccc1NS(=O)(=O)c1cc(C(=O)NCCN2CCOCC2)ccc1Cl	none
CCOC(=O)c1ccc(NS(=O)(=O)c2ccc3[nH]c(=O)[nH]c3c2)cc1	CYP2C9 inhib 75
CC(C)(C)c1cc(NC(=O)c2cc(F)c(F)c(F)c2F)no1	none
C/C(=N\O)C(=O)NCCCn1ccnc1	none (no result: CYP2C19 inhib, CYP2C9 inhib, CYP2C19 activ, Ecoli WT expand, CYP2C9 activ)
Cc1ccc(Oc2nccc(-c3ccc(Cl)cc3)n2)cc1	CYP2C19 inhib 53 (no result: tolC growth inh)
Cc1cccc(Cn2cnc3c(nnn3Cc3ccccc3F)c2=O)c1	CYP2C19 inhib 52, CYP2C9 activ 2.8
CCCc1nnc(NC(=O)CCC(=O)O)s1	none
OC12CCCCC1C(c1ccc3c(c1)OCO3)N(Cc1ccccc1F)CC2 (stereo unspecified)	CYP2C19 inhib 97.5, CYP2C9 inhib 94.7
Cc1cc(N2CCN(C(=O)c3ccco3)CC2)n2nc(C)nc2n1	none (no result: CYP2C19 inhib, CYP2C9 inhib, CYP2C19 activ, Ecoli WT expand, CYP2C9 activ)
COc1cc(NC(=O)c2ccco2)c(OC)cc1NC(=O)CCC(=O)Nc1cccc(C)c1C	none
COc1ccccc1N1CCN(C(=O)c2cc(-c3ccc4c(c3)OCO4)on2)CC1	none
Cc1cccc2cc(CN(Cc3ccco3)S(=O)(=O)c3ccc4c(c3)OCCO4)c(=O)[nH]c12	CYP2C19 inhib 77, CYP2C9 inhib 56
CCOCCn1c(CN2CCOCC2)nc2c1c(=O)[nH]c(=O)n2C	none (no result: CYP2C19 inhib, CYP2C9 inhib, CYP2C19 activ, CYP2C9 activ)
O=C(NCC1CCCO1)c1ccc(NC(=O)C2C3C=CC(C3)C2C(=O)O)cc1 (stereo unspecified)	none (no result: tolC growth inh)
Nn1c(SCc2nc3ccccc3[nH]2)nnc1-c1cccnc1	none
